Laboratory results as given in ChEMBL document CHEMBL1157562, “Piperazinyl glutamate pyridines as potent orally bioavailable P2Y12 antagonists for inhibition of platelet aggregation” (J Med Chem, 2010).

Assays:
[1] = target: P2Y purinoceptor 12 (Homo sapiens, UniProt Q9H244); assay: Displacement of [33P]ADP from human recombinant P2Y12 receptor expressed in CHO cells; type: cell-based
Procedure, shortened: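 Washed membranes from CHO cells expressing synthetic human P2Y12, incubated 1 h at room temperature with 0.2 nM 33P-MeSADP in 50 mM Tris/100 mM NaCl/1 mM EDTA. Compound was tested as a 7-point 3-fold series in triplicate. Nonspecific binding was defined with 300 nM 2-MeSADP, followed by filtration.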

[2] = Antiplatelet aggregation activity against adenosine diphosphate-induced human platelet rich plasma assessed as inhibition of platelet aggregation by turbidimetric method; type: functional; conditions: Homo sapiens, Platelet, Plasma
Procedure, shortened: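 Human PRP, prepared by two-step centrifugation and adjusted to 330 000 platelets/μL with PPP. Compound was preincubated 5 min at 37 °C in 0.5% DMSO, then 20 μM ADP was added. OD626 was read kinetically for 15 min at 37 °C with mixing between reads.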

[3] = system: Platelet; assay: Relative potency, ratio of IC50 for drug to IC50 for AZD-6140 for platelet aggregation in human platelet rich plasma; type: functional
[4] = Clearance in Sprague-Dawley rat at 2 mg/kg, iv and 5 mg/kg, po; type: ADME, organism-based; conditions: in vivo
Procedure, shortened: (§1)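 Rats received 2 mg/kg iv infusion or 5 mg/kg po, in 50% PEG400/40% PBS/10% ethanol.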

[5] = Volume of distribution at steady state in Sprague-Dawley rat at 2 mg/kg, iv and 5 mg/kg, po; type: ADME, organism-based; conditions: in vivo, read-out: Vdss; procedure, shortened: as §1
[6] = Half life in Sprague-Dawley rat at 2 mg/kg, iv and 5 mg/kg, po; type: ADME, organism-based; conditions: in vivo; procedure, shortened: as §1

Sequence of P2Y purinoceptor 12 (Q9H244 whole entry): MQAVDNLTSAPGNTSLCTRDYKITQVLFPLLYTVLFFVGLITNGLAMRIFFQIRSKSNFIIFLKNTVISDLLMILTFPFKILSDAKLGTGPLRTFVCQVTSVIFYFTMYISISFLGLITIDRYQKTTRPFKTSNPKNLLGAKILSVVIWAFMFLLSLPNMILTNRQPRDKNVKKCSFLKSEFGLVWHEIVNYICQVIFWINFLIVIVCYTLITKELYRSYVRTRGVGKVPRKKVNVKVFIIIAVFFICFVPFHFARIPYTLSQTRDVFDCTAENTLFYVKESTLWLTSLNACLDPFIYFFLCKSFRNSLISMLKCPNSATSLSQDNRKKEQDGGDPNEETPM

| SMILES | Ki [1] | IC50 [2] | clearance [4] | Vd [5] | half-life [6] | Ratio IC50 [3] |
| --- | --- | --- | --- | --- | --- | --- |
| CCCCCOC(=O)N1CCN(C(=O)[C@H](CCC(=O)O)NC(=O)c2cc(CCCN(CC)CC)cc(-c3ccccc3)n2)CC1 | 22 nM | 1100 nM | 96 mL/min/kg | 9.2 L/kg | 66 min | 1.6 |
| CCCCCOC(=O)N1CCN(C(=O)[C@H](CCC(=O)O)NC(=O)c2cc(OC(=O)N3CCOCC3)cc(-c3ccccc3)n2)CC1 | 4.8 nM | 1700 nM | 220 mL/min/kg | 31 L/kg | 96 min | 0.99 |
| CCCCCOC(=O)N1CCN(C(=O)[C@H](CCC(=O)O)NC(=O)c2cc(OC(=O)N(C)CC3CCOCC3)cc(-c3ccccc3)n2)CC1 | 45 nM | 470 nM | 109 mL/min/kg | 8.6 L/kg | 78 min | 0.82 |
| CCCCCOC(=O)N1CCN(C(=O)[C@H](CCC(=O)O)NC(=O)c2cc(CCCNCC(C)C)cc(-c3ccccc3)n2)CC1 | 12 nM | 1000 nM | 112 mL/min/kg | 5.6 L/kg | 36 min | 1.5 |
| CCCCCOC(=O)N1CCN(C(=O)[C@H](CCC(=O)O)NC(=O)c2cc(OCC3CCNCC3)cc(-c3ccccc3)n2)CC1 | 4.5 nM | 820 nM | 62 mL/min/kg | 1.3 L/kg | 12 min | 0.82 |
| CCCCCOC(=O)N1CCN(C(=O)[C@H](CCC(=O)O)NC(=O)c2cc(OCC3CCN(CCOC)CC3)cc(-c3ccccc3)n2)CC1 | 5.3 nM | 550 nM | 141 mL/min/kg | 10.9 L/kg | 53.4 min | 0.73 |

Now from value to molecule, other results behind:

| Ki [1] | IC50 [2] | clearance [4] | Vd [5] | half-life [6] | SMILES | Ratio IC50 [3] |
| --- | --- | --- | --- | --- | --- | --- |
| 5.4 nM | 580 nM | 37 mL/min/kg | 0.77 L/kg | 12 min | CCCCCOC(=O)N1CCN(C(=O)[C@H](CCC(=O)O)NC(=O)c2cc(C(=O)N3CCC(N(C)C)CC3)cc(-c3ccccc3)n2)CC1 | 1 |
| 39 nM | 25000 nM | 58 mL/min/kg | 3.4 L/kg | 42 min | CCOC(=O)N1CCN(C(=O)[C@H](CCC(=O)O)NC(=O)c2cc(N3CCOCC3)cc(-c3ccccc3)n2)CC1 | 22 |
| 5.5 nM | 380 nM | 63 mL/min/kg | 3.4 L/kg | 36 min | CCCCCOC(=O)N1CCN(C(=O)[C@H](CCC(=O)O)NC(=O)c2cc(OCC3CCN(C(C)C)CC3)cc(-c3ccccc3)n2)CC1 | 0.5 |
| 17 nM | 1100 nM | 32 mL/min/kg | 0.38 L/kg | 6 min | CCCCCOC(=O)N1CCN(C(=O)[C@H](CCC(=O)O)NC(=O)c2cc(N3CCC(N)CC3)cc(-c3ccccc3)n2)CC1 | 1.2 |
| 22 nM | 1800 nM | 81 mL/min/kg | 2.3 L/kg | 18 min | CCCCCOC(=O)N1CCN(C(=O)[C@H](CCC(=O)O)NC(=O)c2cc(N3CCC(N(C)C)CC3)cc(-c3ccccc3)n2)CC1 | 2.1 |
| 3.6 nM | 1800 nM | 36 mL/min/kg | 0.58 L/kg | 12 min | CCCCCOC(=O)N1CCN(C(=O)[C@H](CCC(=O)O)NC(=O)c2cc(OC3CCN(C(C)=O)CC3)cc(-c3ccccc3)n2)CC1 | 1.8 |
| 1 nM | 1300 nM | 38 mL/min/kg | 3.2 L/kg | 60 min | CCCCCOC(=O)N1CCN(C(=O)[C@H](CCC(=O)O)NC(=O)c2cc(CCCN(C)C)cc(-c3ccccc3)n2)CC1 | 1.3 |
| 4.4 nM | 710 nM | 51 mL/min/kg | 1.1 L/kg | 14.4 min | CCCCCOC(=O)N1CCN(C(=O)[C@H](CCC(=O)O)NC(=O)c2cc(C(=O)N3CCOCC3)cc(-c3ccccc3)n2)CC1 | 1 |
